We go through twelve compounds from ChEMBL document CHEMBL2331438, “An efficient domino reaction in ionic liquid: synthesis and biological evaluation of some pyrano- and thiopyrano-fused heterocycles” (2013).

Molecules are shown by their SMILES. ≈ marks a conversion by molar mass, not a printed value.

The test system of one experiment is Streptococcus pneumoniae. As to the kind of experiment: Antibacterial activity against Streptococcus pneumoniae MTCC 1936 after 24 hrs by broth microdilution method. It is filed as functional. To be noted: MTCC 1936, 24 h.
Experiment [1] can be described thus: Antioxidant activity assessed as ascorbic acid equivalent ferric ion reducing activity per 100 gram at 200 ug/ml by FRAP assay. Format: functional.
The subject of a further experiment is Candida albicans. As to the kind of experiment: Antifungal activity against Candida albicans MTCC 227 after 48 hrs by broth microdilution method. Format: functional. The conditions noted are these: MTCC 227, 48 h. On the technique in general: Dilution methods test growth across graded concentrations, often in twofold steps.
Another experiment concerns Aspergillus fumigatus. Kind of experiment: Antifungal activity against Aspergillus fumigatus MTCC 3008 after 48 hrs by broth microdilution method. It is filed as functional. To be noted: MTCC 3008, 48 h.
The test system of another experiment is Bacillus subtilis. As to the kind of experiment: Antibacterial activity against Bacillus subtilis MTCC 441 after 24 hrs by broth microdilution method. It is filed as functional. To be noted: MTCC 441, 24 h.
The subject of the next experiment is Escherichia coli. As to the kind of experiment: Antibacterial activity against Escherichia coli MTCC 443 after 24 hrs by broth microdilution method. Format: functional. To be noted: MTCC 443, 24 h.
The test system of experiment [2] is Mycobacterium tuberculosis. As to the kind of experiment: Antimycobacterial activity against Mycobacterium tuberculosis H37Rv at 250 ug/ml. It is filed as functional. The procedure, abridged: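 M. tuberculosis H37Rv tested on L.J. (Löwenstein–Jensen) medium.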
The subject of a further experiment is Vibrio cholerae. As to the kind of experiment: Antibacterial activity against Vibrio cholerae MTCC 3906 after 24 hrs by broth microdilution method. Format: functional. To be noted: MTCC 3906, 24 h.
The test system of a further experiment is Clostridium tetani. As to the kind of experiment: Antibacterial activity against Clostridium tetani MTCC 449 after 24 hrs by broth microdilution method. It is filed as functional. The conditions noted are these: MTCC 449, 24 h.
For another experiment, the system named is Salmonella typhi. As to the kind of experiment: Antibacterial activity against Salmonella typhi MTCC 98 after 24 hrs by broth microdilution method. It is filed as functional, Salmonella enterica subsp. enterica serovar Typhi. The conditions noted are these: Salmonella enterica, MTCC 98, 24 h.

For `Cc1nn(-c2cc(Cl)ccc2Cl)c2c1[C@@H]1c3cc4ccccc4nc3SC[C@@H]1CO2`, the MIC – broadly, the least concentration at which growth counts as inhibited – was 200 µg/mL (≈ 440 µM) with Streptococcus pneumoniae; 500 µg/mL (≈ 1100 µM) with Candida albicans; greater than 1000 µg/mL against Aspergillus fumigatus; 100 µg/mL (≈ 220 µM) in the experiment with Bacillus subtilis; 250 µg/mL (≈ 550 µM) in the experiment on Escherichia coli. Further, in [1], the Activity was 158 mmol.
On to `Cc1nn(-c2cc(Cl)ccc2Cl)c2c1[C@@H]1c3c(ccc4c(C)cc(=O)oc34)OC[C@@H]1C(C)(C)O2`, for which the MIC was determined as 100 µg/mL (≈ 201 µM) against Streptococcus pneumoniae; 500 µg/mL (≈ 1010 µM) in the experiment with Candida albicans; 500 µg/mL (≈ 1010 µM) in the experiment with Aspergillus fumigatus; 100 µg/mL (≈ 201 µM) against Bacillus subtilis; 100 µg/mL (≈ 201 µM) with Escherichia coli. Besides, the Activity in experiment [1] is 187 mmol.
Regarding `Cc1nn(-c2cccc(Cl)c2)c2c1[C@@H]1c3cc4cccc(C)c4nc3SC[C@@H]1CO2`, the inhibition (in general, the share of the control response that was lost under treatment) at 250 µg/mL in experiment [2] was 82%. For the same compound, the MIC against Vibrio cholerae worked out at 200 µg/mL (≈ 461 µM); against Clostridium tetani it was 200 µg/mL (≈ 461 µM); in the experiment with Streptococcus pneumoniae, 250 µg/mL (≈ 576 µM); against Salmonella typhi, 500 µg/mL (≈ 1150 µM); against Candida albicans it was 1000 µg/mL (≈ 2300 µM); against Aspergillus fumigatus it was 200 µg/mL (≈ 461 µM). Also, the MIC with Bacillus subtilis and in the experiment on Escherichia coli was 250 µg/mL (≈ 576 µM) throughout. Also, the Activity in experiment [1] came to 125 mmol.
Turning to `O=C(O)c1cn(C2CC2)c2cc(N3CCNCC3)c(F)cc2c1=O` [CIPROFLOXACIN], the MIC against Vibrio cholerae is 25 µg/mL (≈ 75.4 µM); in the experiment on Streptococcus pneumoniae it was 50 µg/mL (≈ 151 µM); against Salmonella typhi, 25 µg/mL (≈ 75.4 µM); in the experiment with Escherichia coli, 25 µg/mL (≈ 75.4 µM).
As for `Cc1nn(-c2ccccc2Cl)c2c1[C@@H]1c3cc4cccc(C)c4nc3SC[C@@H]1CO2`, in [2], 250 µg/mL produced 29% inhibition. Further, the MIC against Vibrio cholerae came to 200 µg/mL (≈ 461 µM); against Clostridium tetani, 125 µg/mL (≈ 288 µM); against Streptococcus pneumoniae, 100 µg/mL (≈ 230 µM); in the experiment on Salmonella typhi it was 250 µg/mL (≈ 576 µM); in the experiment on Candida albicans, 500 µg/mL (≈ 1150 µM); in the experiment with Aspergillus fumigatus it was 250 µg/mL (≈ 576 µM). In addition, the results for the MIC in the experiment with Bacillus subtilis and in the experiment on Escherichia coli were 125 µg/mL (≈ 288 µM) and 250 µg/mL (≈ 576 µM), respectively. The Activity in experiment [1] came to 147 mmol.
In the case of `Cc1cccc2cc3c(nc12)SC[C@@H]1COc2c(c(-c4ccccc4)nn2-c2ccccc2)[C@H]31`, testing at 250 µg/mL in experiment [2] gave an inhibition of 9%. The MIC is 200 µg/mL (≈ 433 µM) with Vibrio cholerae; 125 µg/mL (≈ 271 µM) in the experiment on Clostridium tetani; 200 µg/mL (≈ 433 µM) against Streptococcus pneumoniae; 125 µg/mL (≈ 271 µM) against Salmonella typhi; greater than 1000 µg/mL in the experiment on Candida albicans; greater than 1000 µg/mL against Aspergillus fumigatus. The minimal inhibitory concentration (MIC) stood at 200 µg/mL (≈ 433 µM) against Bacillus subtilis and 100 µg/mL (≈ 217 µM) in the experiment with Escherichia coli. The Activity in experiment [1] came to 101 mmol.
`Cc1nn(-c2ccccc2Cl)c2c1[C@@H]1c3cc4ccccc4nc3SC[C@@H]1CO2` returned an inhibition at 250 µg/mL in experiment [2] of 52%. The MIC in the experiment on Vibrio cholerae was 250 µg/mL (≈ 595 µM); in the experiment on Clostridium tetani it was 250 µg/mL (≈ 595 µM); against Streptococcus pneumoniae, 100 µg/mL (≈ 238 µM); in the experiment on Salmonella typhi, 250 µg/mL (≈ 595 µM); against Candida albicans, 1000 µg/mL (≈ 2380 µM); in the experiment on Aspergillus fumigatus, greater than 1000 µg/mL. In addition, the figures for the MIC in the experiment with Bacillus subtilis and in the experiment on Escherichia coli were 125 µg/mL (≈ 298 µM) and 250 µg/mL (≈ 595 µM), respectively. Moreover, in experiment [1], the Activity was found to be 90.9 mmol.
In experiment [2], `Cc1nn(-c2ccc(Cl)c(Cl)c2)c2c1[C@@H]1c3c(ccc4c(C)cc(=O)oc34)OC[C@@H]1CO2` gave an inhibition at 250 µg/mL of 20%. The MIC against Vibrio cholerae is 125 µg/mL (≈ 266 µM); with Clostridium tetani it was 100 µg/mL (≈ 213 µM); against Streptococcus pneumoniae, 250 µg/mL (≈ 533 µM); with Salmonella typhi, 250 µg/mL (≈ 533 µM); with Candida albicans it was 500 µg/mL (≈ 1070 µM); in the experiment on Aspergillus fumigatus it was 500 µg/mL (≈ 1070 µM). The MIC in the experiment on Bacillus subtilis and with Escherichia coli was 250 µg/mL (≈ 533 µM) throughout. Also, in [1], the Activity was found to be 120 mmol.
As to `Cc1cc(=O)oc2c3c(ccc12)OC[C@@H]1COc2c(c(-c4ccccc4)nn2-c2ccccc2)[C@H]31`, the inhibition at 250 µg/mL in experiment [2] is 68%. For the same compound, the MIC in the experiment with Vibrio cholerae was 100 µg/mL (≈ 216 µM); in the experiment with Clostridium tetani it was 100 µg/mL (≈ 216 µM); in the experiment on Streptococcus pneumoniae, 100 µg/mL (≈ 216 µM); with Salmonella typhi, 125 µg/mL (≈ 270 µM); in the experiment on Candida albicans it was 500 µg/mL (≈ 1080 µM); in the experiment on Aspergillus fumigatus, 500 µg/mL (≈ 1080 µM). Moreover, the MIC is 125 µg/mL (≈ 270 µM) against Bacillus subtilis and 62.5 µg/mL (≈ 135 µM) against Escherichia coli. For the same compound, in [1], the Activity was determined as 163 mmol.
Consider `O=C(N[C@H](CO)[C@H](O)c1ccc([N+](=O)[O-])cc1)C(Cl)Cl` [CHLORAMPHENICOL], for which the minimum inhibitory concentration (MIC) against Vibrio cholerae, in the experiment on Clostridium tetani, against Streptococcus pneumoniae, against Salmonella typhi, in the experiment with Bacillus subtilis and with Escherichia coli was 50 µg/mL (≈ 155 µM) in each case.
As to `CC1(C)S[C@@H]2[C@H](NC(=O)[C@H](N)c3ccccc3)C(=O)N2[C@H]1C(=O)O` [AMPICILLIN], the MIC against Vibrio cholerae is 100 µg/mL (≈ 286 µM); with Clostridium tetani, 250 µg/mL (≈ 715 µM); with Streptococcus pneumoniae, 100 µg/mL (≈ 286 µM); against Salmonella typhi it was 100 µg/mL (≈ 286 µM); against Bacillus subtilis it was 250 µg/mL (≈ 715 µM); with Escherichia coli it was 100 µg/mL (≈ 286 µM).
On to `COC1=CC(=O)C[C@@H](C)[C@]12Oc1c(Cl)c(OC)cc(OC)c1C2=O` [GRISEOFULVIN], for which the MIC with Candida albicans came out at 500 µg/mL (≈ 1420 µM); in the experiment with Aspergillus fumigatus it was 100 µg/mL (≈ 283 µM).
